These results are taken from article PMC11628833 (Acta Pharmaceutica Sinica. B, 2024).

The structures appear in SMILES notation.

One experiment concerns the target TLR5 (Homo sapiens, UniProt O60602). The experiment is described as follows: Specificity test in HEK-Blue TLR-overexpressing cells, TLR5. Format: cell-based. Particulars: 5 μM S-1, HEK-Blue TLR cells, TLR-specific agonist.
The next experiment has as its system TLR1/2/6. Put plainly: Specificity test in HEK-Blue TLR-overexpressing cells, TLR1/2/6. Format: cell-based, human. The following applies: 5 μM S-1, HEK-Blue TLR cells, TLR-specific agonists.
The target of another experiment is TLR4 (Homo sapiens, UniProt O00206). The experiment is described as follows: Specificity test in HEK-Blue TLR-overexpressing cells, TLR4. The format is cell-based. The following applies: 5 μM S-1, HEK-Blue TLR cells, TLR-specific agonist.
For the next experiment, the target named is T1, TLR3 (Homo sapiens, UniProt O15455).
T1 sequence (O15455 24-904): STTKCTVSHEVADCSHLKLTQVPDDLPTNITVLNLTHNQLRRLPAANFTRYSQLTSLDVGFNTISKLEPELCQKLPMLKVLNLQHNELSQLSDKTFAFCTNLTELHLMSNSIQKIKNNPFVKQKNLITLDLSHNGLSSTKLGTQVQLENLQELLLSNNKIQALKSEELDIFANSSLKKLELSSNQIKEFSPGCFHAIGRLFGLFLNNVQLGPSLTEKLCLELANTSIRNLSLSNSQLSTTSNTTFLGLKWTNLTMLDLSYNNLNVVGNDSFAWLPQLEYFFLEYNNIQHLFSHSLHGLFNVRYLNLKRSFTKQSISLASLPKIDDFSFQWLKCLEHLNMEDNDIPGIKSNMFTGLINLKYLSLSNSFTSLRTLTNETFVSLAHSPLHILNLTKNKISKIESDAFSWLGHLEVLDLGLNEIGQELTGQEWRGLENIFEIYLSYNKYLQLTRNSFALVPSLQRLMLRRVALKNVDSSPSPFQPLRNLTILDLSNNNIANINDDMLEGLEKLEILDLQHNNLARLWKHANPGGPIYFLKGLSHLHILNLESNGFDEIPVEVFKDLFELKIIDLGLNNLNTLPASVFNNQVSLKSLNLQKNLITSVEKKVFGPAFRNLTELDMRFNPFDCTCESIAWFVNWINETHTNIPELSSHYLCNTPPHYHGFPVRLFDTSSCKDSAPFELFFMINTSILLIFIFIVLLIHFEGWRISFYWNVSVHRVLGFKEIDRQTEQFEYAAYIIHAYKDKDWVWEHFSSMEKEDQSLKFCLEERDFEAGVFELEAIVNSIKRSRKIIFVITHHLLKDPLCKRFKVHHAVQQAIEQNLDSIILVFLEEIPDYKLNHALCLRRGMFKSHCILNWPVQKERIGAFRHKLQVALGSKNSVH
Put plainly: Specificity test in HEK-Blue TLR-overexpressing cells, TLR3. The format is cell-based. The following applies: 5 μM S-1, HEK-Blue TLR cells, TLR-specific agonist.

The next experiment concerns the target T2, human TLR7 (Homo sapiens, UniProt Q9NYK1).
T2 sequence (Q9NYK1 27-1049): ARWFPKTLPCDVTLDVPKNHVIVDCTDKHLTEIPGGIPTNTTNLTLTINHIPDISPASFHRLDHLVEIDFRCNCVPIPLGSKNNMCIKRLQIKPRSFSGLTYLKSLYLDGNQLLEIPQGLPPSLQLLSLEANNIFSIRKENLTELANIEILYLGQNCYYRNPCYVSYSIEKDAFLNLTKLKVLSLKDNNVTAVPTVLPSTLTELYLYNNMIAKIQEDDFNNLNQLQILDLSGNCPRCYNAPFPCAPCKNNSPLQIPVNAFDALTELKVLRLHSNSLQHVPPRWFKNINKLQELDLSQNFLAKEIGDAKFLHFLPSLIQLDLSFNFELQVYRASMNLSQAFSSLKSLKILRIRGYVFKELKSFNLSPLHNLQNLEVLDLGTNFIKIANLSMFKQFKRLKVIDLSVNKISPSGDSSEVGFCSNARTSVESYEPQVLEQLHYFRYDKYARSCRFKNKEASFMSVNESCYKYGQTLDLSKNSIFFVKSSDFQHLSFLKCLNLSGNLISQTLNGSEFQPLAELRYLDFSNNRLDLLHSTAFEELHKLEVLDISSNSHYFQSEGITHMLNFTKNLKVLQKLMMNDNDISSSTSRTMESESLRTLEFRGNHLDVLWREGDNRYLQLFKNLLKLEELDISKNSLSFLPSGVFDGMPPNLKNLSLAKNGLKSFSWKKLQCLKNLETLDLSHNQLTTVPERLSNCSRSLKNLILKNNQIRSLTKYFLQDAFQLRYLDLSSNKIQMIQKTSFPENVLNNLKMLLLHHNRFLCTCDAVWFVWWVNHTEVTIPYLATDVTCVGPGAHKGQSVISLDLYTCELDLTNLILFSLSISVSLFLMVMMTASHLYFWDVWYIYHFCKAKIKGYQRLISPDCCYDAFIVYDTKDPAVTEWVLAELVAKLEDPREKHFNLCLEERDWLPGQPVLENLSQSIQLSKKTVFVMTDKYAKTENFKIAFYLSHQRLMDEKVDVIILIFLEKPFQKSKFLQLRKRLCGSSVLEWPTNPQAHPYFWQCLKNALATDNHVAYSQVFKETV
The experiment is described as follows: SEAP reporter assay in HEK-Blue hTLR7 cells. Format: cell-based. A digest of the protocol: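 HEK-Blue hTLR7 cells (stable human TLR7 with SEAP reporter) were plated at 5 × 10^5 cells/mL in DMEM with 10% heat-inactivated FBS. They were treated with R848 and varying test compound concentrations at 37 °C for 20–24 h. Medium was mixed with QUANTI-Blue, incubated at 37 °C for about 30 min, and read at 620 nm. R848-only = 100% activation; untreated = 0%.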
Background: A reporter such as luciferase makes a cellular process visible.

Sequence of TLR5 (O60602 21-858): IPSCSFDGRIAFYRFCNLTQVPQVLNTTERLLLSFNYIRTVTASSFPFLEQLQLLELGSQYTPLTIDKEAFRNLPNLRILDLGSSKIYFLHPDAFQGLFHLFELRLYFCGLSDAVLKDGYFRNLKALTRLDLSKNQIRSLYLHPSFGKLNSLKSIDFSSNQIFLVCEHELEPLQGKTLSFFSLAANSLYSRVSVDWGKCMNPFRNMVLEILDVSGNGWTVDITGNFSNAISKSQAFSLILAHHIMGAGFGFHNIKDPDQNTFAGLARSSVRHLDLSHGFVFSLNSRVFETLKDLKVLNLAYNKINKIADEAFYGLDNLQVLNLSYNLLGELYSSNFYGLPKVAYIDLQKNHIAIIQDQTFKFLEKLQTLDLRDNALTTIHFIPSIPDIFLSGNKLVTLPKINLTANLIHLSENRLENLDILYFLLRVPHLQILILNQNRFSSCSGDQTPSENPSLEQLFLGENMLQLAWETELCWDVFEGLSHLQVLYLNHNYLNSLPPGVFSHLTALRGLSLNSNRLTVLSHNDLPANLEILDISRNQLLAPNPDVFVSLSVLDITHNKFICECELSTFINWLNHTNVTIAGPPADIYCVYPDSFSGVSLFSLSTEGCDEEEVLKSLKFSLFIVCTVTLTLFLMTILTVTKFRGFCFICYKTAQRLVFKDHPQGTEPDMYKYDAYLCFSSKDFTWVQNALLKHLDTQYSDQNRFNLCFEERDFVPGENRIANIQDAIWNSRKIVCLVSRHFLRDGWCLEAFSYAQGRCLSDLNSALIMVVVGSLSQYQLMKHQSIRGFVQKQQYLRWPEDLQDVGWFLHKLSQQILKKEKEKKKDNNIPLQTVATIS
Sequence of TLR4 (O00206 24-839): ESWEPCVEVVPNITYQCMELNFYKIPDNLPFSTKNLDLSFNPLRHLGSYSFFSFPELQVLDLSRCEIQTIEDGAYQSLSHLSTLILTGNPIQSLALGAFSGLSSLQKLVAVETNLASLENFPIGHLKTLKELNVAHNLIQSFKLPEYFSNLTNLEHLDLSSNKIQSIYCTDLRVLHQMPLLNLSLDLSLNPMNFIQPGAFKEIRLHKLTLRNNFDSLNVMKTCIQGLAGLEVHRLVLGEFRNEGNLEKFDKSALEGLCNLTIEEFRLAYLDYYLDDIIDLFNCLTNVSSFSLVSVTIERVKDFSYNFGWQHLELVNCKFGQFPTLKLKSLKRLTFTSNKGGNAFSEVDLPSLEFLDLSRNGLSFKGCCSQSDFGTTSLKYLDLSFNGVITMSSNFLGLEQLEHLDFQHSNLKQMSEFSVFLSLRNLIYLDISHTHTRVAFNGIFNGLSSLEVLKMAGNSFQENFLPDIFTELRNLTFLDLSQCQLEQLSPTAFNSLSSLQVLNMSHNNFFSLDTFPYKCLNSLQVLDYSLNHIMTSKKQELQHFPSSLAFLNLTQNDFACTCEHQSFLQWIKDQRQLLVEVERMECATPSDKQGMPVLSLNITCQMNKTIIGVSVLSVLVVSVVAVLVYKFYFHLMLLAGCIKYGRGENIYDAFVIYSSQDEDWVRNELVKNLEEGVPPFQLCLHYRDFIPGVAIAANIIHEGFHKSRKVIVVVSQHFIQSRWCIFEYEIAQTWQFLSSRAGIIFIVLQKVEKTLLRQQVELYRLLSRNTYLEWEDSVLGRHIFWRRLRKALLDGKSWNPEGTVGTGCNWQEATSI
Sequence of TLR4 (Q9Y6Y9 17-160 partner limits assumed): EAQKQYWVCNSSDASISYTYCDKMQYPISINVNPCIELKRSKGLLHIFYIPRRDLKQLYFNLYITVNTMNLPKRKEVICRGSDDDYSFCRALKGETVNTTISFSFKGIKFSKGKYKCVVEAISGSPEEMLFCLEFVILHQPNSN

Consider `O=C(c1ccc(Cl)cc1)N1CCN(c2ccc([N+](=O)[O-])c3ncccc23)CC1` [Compound S1], for which, at TLR5, the “inhibition of TLR5” value was “no obvious inhibition”. Also, the “inhibition of TLR1/2/6” value in the experiment with TLR1/2/6 is “no obvious inhibition”. Also, the “inhibition of TLR4” value on TLR4 is reported as “no obvious inhibition”. Besides, the “inhibition of TLR3” value on TLR3 is recorded as “no obvious inhibition”. On human TLR7, this compound gave an IC50 of 790 ± 270 nM.

As usually defined, the IC50 is the concentration that inhibits the measured activity by half. A high value points to a need for much substance.
